30 compounds from ChEMBL document CHEMBL2375278, “Small-molecule inhibitors of cathepsin L incorporating functionalized ring-fused molecular frameworks” (Bioorg Med Chem Lett, 2013) can be followed below.

Structures are written as SMILES.

Assay [1] concerns the target Cathepsin B (Homo sapiens, UniProt P07858). Put plainly: Inhibition of human liver Cathepsin B using Z-Arg-Arg-aminomethylcoumarin as substrate incubated for 5 mins prior to substrate addition measured for 5 mins by fluorometric analysis. The method in brief: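 Assay run with 2% DMSO in the well and a five-minute pre-incubation before substrate. Substrate was used at 60 µM. Activity is reported as IC₅₀ (nM).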

The species named for assay [2] is Homo sapiens. The assay can be described thus: Selectivity ratio of IC50 for human liver Cathepsin B to IC50 for human liver Cathepsin L.
The target of assay [3] is Procathepsin L (Homo sapiens, UniProt P07711). The assay can be described thus: Inhibition of human liver Cathepsin L using Z-Phe-Arg-aminomethylcoumarin as substrate incubated for 5 mins prior to substrate addition measured for 5 mins by fluorometric analysis. The method in brief: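 Assay run with 2% DMSO in the well and a five-minute pre-incubation before substrate. Substrate was used at 50 µM. Activity is reported as IC₅₀ (nM).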
Procathepsin L, sequence (P07711 whole entry): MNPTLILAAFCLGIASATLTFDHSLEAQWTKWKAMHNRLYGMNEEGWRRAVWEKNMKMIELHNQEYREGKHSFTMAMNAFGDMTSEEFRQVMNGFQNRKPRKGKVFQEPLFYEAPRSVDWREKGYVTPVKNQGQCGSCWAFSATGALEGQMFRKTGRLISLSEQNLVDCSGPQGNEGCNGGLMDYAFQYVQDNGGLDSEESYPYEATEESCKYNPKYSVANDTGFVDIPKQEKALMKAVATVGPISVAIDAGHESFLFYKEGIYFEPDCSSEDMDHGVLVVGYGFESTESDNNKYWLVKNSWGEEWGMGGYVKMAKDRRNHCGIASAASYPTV

As to `NC(=S)N/N=C1\CCOc2ccc(Cl)cc21`, the IC50 (in general, the concentration that inhibits the measured activity by half) was more than 10 µM in assay [1] and 0.369 µM in assay [3]. Besides, in assay [2], the Ratio IC50 is more than 20.
The corresponding values for `NC(=S)N/N=C1\CCNc2ccc([N+](=O)[O-])cc21` are more than 10 µM, 0.449 µM and more than 20.
On to `COc1ccc2c(c1)CCC/C2=N\NC(N)=S`, for which the IC50 in assay [1] and in assay [3] was more than 10 µM each time.
Turning to `NC(=S)N/N=C1\CCS(=O)(=O)c2ccc(N)cc21`, the IC50 in assay [1] and in assay [3] was more than 10 µM each time.
As for `N=C(N)N/N=C1\CCS(=O)(=O)c2ccc([N+](=O)[O-])cc21`, the IC50 in assay [1] and in assay [3] was more than 10 µM in each case.
Regarding `NC(=S)N/N=C1\CCCc2cc(N)ccc21`, the IC50 in assay [1] and in assay [3] was more than 10 µM each time.
With `COc1cccc2c1CCC/C2=N\NC(N)=S`, the half-inhibitory concentration (IC50) in assay [1] and in assay [3] was more than 10 µM each time.
As for `NC(=S)N/N=C1\CCNc2ccc(Br)cc21`, the results for the half-inhibitory concentration (IC50) in assay [1] and in assay [3] were more than 10 µM and 0.164 µM, respectively. The Ratio IC50 in assay [2] is more than 20.
As for `NC(=S)N/N=C1\CCc2ccc(Br)cc21`, the IC50 in assay [1] and in assay [3] was more than 10 µM throughout.
`NC(=S)N/N=C1\CCCc2c(O)cccc21`: the IC50 in assay [1] and in assay [3] was more than 10 µM each time.
For `NC(=S)N/N=C1\CCNc2c(Cc3ccccc3)cccc21`, the IC50 in assay [1] and in assay [3] was more than 10 µM throughout.
On to `NC(=S)N/N=C1\CCCS(=O)(=O)c2cc(F)c(F)cc21`, for which the IC50 in assay [1] and in assay [3] was more than 10 µM in each case.
Consider `NC(=S)N/N=C1\CC(c2ccccc2)Oc2ccccc21` (configuration not stated), for which the IC50 in assay [1] and in assay [3] was more than 10 µM throughout.
Regarding `CC(=O)N1CC/C(=N\NC(N)=S)c2ccccc21`, the 50% inhibitory concentration (IC50) in assay [1] and in assay [3] was more than 10 µM each time.
Take `NC(=S)N/N=C1\CCN([N+](=O)[O-])c2ccc([N+](=O)[O-])cc21`: the IC50 is more than 10 µM in assay [1] and 0.228 µM in assay [3]. The Ratio IC50 in assay [2] was more than 20.
For `NC(=S)N/N=C1\CCCS(=O)(=O)c2ccc([N+](=O)[O-])cc21`, the half-inhibitory concentration (IC50) in assay [1] and in assay [3] was more than 10 µM in each case.
On to `N=C(N)N/N=C1\CCSc2ccc([N+](=O)[O-])cc21`, for which the IC50 in assay [1] and in assay [3] was more than 10 µM in each case.
Turning to `NC(=S)NN=C1c2cc([N+](=O)[O-])ccc2-c2ccc([N+](=O)[O-])cc21`, the IC50 in assay [1] and in assay [3] was more than 10 µM each time.
Turning to `NC(=S)N/N=C1\CCNc2c1cc([N+](=O)[O-])cc2[N+](=O)[O-]`, the figures for the IC50 in assay [1] and in assay [3] were more than 10 µM and 0.338 µM, respectively. Besides, in assay [2], the Ratio IC50 was more than 20.
As for `NC(=S)N/N=C1\CCCSc2cc(F)c(F)cc21`, the IC50 in assay [1] is more than 10 µM; in assay [3], not below 10 µM.
The corresponding values for `NC(=S)N/N=C1\CCNc2ccccc21` are more than 10 µM and more than 10 µM.
`NC(=S)N/N=C1\CCCSc2ccc([N+](=O)[O-])cc21`: the IC50 in assay [1] is more than 10 µM; in assay [3] it was 0.658 µM. Moreover, the Ratio IC50 in assay [2] is more than 15.2.
As to `NC(=S)N/N=C1\CCCCc2ccccc21`, the IC50 in assay [1] and in assay [3] was more than 10 µM in each case.
In the case of `NC(=S)N/N=C1\CC[S+]([O-])c2ccc([N+](=O)[O-])cc21` (configuration not stated), the IC50 in assay [1] is more than 10 µM; in assay [3] it was 1.74 µM. Further, the Ratio IC50 in assay [2] is more than 5.7.
Turning to `COc1ccc2c(c1)/C(=N/NC(N)=S)CCC2`, the IC50 in assay [1] and in assay [3] was more than 10 µM in each case.
As to `NC(=S)N/N=C1\CCN([N+](=O)[O-])c2ccccc21`, the IC50 in assay [1] and in assay [3] was more than 10 µM throughout.
As for `NC(=S)N/N=C1\CCc2ccccc2C1`, the IC50 in assay [1] and in assay [3] was more than 10 µM each time.
Turning to `CN1CC/C(=N\NC(N)=S)c2cc(Br)ccc21`, the IC50 in assay [1] and in assay [3] was more than 10 µM in each case.
As for `NC(=S)N/N=C1\CC(Nc2ccccc2)c2ccc(Br)cc21` (configuration not stated), the half-maximal inhibitory concentration (IC50) in assay [1] and in assay [3] was more than 10 µM in each case.
Consider `CS(=O)(=O)c1ccc2c(c1)/C(=N/NC(N)=S)CCS2(=O)=O`, for which the IC50 in assay [1] and in assay [3] was more than 10 µM throughout.
